Results as given in article PMC8769552 (Science Advances, 2022).
Blank lines part the entries; values can stand above or below the compound they belong to.

Legend:
[1] = system: HEK293T whole-cell lysates; experiment: Fluorogenic lysate deacylase assay; assay type: biochemical, human; details: 37°C, 60 min; for conversion of AMC substrate by whole-cell lysate: substrate 50 μM, lysate 30 μg per well, NAD+ 500 μM, tris buffer, n = 4
HeLa cells = experiment: Histone lactylation and acetylation in HeLa cells after inhibitor treatment; assay type: cell-based, human; details: 5-hour treatment, TMP195 5 μM, NAM 10 mM; for global histone lactylation levels: sodium butyrate 2 mM, TSA 1 μM, apicidin 1 μM
Summary of the method: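 HeLa cells treated 5 h with pan-HDAC inhibitors (2 mM or 1 μM), HDAC1–3-selective inhibitor (1 μM), class IIa-selective inhibitor (5 μM) or pan-sirtuin inhibitor (10 mM). Histone lactylation and acetylation by Western blot: blocked in 3% BSA/TBST 1 h at RT, primary antibody overnight at 4°C, LI-COR secondary 1:10,000 for 1 h, Odyssey imaging.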

HDAC3 = assay type: biochemical, human; details: acid-extracted histones from HeLa cells, recombinant HDAC3
Summary of the method: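 Histones acid-extracted from HeLa cells (hypotonic sucrose/Triton wash, no-salt EDTA/EGTA step, 0.2 M H2SO4 overnight at 4°C, 20% TCA precipitation). 20 μg histones incubated with 0.2 μg recombinant human HDAC at 37°C for 1 or 4 h in tris buffer (50 mM tris/Cl, 137 mM NaCl, 2.7 mM KCl, 1 mM MgCl2, pH 8). Stopped by boiling 5 min in loading buffer; Western blot readout.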

HDAC2 = experiment: Fluorogenic Michaelis-Menten assay; assay type: biochemical, human; details: K(D-la) versus K(L-la), Ac-LGK-AMC; stated for HDAC1/2
HDAC1 = HDAC1 (Homo sapiens, UniProt Q13547); experiment: Fluorogenic Michaelis-Menten assay; assay type: biochemical; details: K(D-la) versus K(L-la), Ac-LGK-AMC; stated for HDAC1/2
HDAC3/NCoR2 = HDAC3/NCoR2 (Homo sapiens, UniProt O15379+Q9Y618); experiment: Fluorogenic Michaelis-Menten assay; assay type: biochemical; details: K(D-la) versus K(L-la), Ac-LGK-AMC
HDAC1–3 = experiment: Fluorogenic substrate screening assay; assay type: biochemical, human; details: substrate 50 μM, HDACs 50 nM, tris buffer, 37°C, 60 min; n = 2

Sequence of HDAC1 (Q13547 whole entry): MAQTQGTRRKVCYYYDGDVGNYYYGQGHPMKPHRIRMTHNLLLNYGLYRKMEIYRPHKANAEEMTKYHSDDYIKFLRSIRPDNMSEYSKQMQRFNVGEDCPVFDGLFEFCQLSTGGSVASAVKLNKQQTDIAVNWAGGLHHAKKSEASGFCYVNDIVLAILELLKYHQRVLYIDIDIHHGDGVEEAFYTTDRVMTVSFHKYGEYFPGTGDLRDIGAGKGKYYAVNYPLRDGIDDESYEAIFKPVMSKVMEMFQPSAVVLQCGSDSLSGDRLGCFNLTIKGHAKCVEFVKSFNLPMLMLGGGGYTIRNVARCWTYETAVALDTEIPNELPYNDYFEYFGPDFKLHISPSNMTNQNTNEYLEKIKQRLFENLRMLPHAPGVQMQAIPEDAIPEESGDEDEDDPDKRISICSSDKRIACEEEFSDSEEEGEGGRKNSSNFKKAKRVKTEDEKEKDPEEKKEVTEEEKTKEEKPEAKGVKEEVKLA
Sequence of HDAC3/NCoR2 (O15379 whole entry): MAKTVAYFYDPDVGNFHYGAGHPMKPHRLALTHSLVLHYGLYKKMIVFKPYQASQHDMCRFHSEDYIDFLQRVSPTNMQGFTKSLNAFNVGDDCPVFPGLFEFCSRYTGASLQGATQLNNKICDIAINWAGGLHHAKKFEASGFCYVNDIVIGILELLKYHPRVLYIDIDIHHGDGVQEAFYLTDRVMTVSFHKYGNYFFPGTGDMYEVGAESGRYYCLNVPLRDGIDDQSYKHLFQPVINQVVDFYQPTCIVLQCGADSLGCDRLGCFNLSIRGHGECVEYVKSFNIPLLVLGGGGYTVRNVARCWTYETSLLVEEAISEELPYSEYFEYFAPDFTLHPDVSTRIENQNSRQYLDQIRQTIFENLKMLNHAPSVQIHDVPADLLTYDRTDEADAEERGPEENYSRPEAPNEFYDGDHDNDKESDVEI
Sequence of HDAC3/NCoR2 (Q9Y618 389-480 partner limits assumed): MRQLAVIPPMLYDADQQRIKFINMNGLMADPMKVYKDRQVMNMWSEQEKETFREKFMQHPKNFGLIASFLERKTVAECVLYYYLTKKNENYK

Compound: NC(=O)c1cccnc1 [NAM, nicotinamide]
effect of inhibitor on lysate deacylation of 1a–c ([1]; NAM 10 mM, substrates 50 μM): did not substantially change the outcome of the deacylation events
histone Kac levels (HeLa cells): does not affect histone Kac levels
global histone lactylation levels (HeLa cells): failed to affect histone lactylation levels substantially

Compound: CCCC(=O)[O-].[Na+] [sodium butyrate]
global histone lactylation levels (HeLa cells): increased global histone lactylation levels

Compound: CC(C)(CNC(=O)c1cccc(-c2noc(C(F)(F)F)n2)c1)c1coc(-c2ccccc2)n1 [TMP195]
histone Kac levels (HeLa cells): lack of effect
global histone lactylation levels (HeLa cells): failed to affect histone lactylation levels substantially

Compound: CCC(=O)CCCCC[C@@H]1NC(=O)[C@H]2CCCCN2C(=O)[C@H]([C@@H](C)CC)NC(=O)[C@H](Cc2cn(OC)c3ccccc23)NC1=O [apicidin]
global histone lactylation levels (HeLa cells): enhanced lactylation
inhibition of HDAC3-mediated decrease of global histone lactylation (HDAC3): could be inhibited

Compound: Ac-Ala-Pro-Arg-Lys(D-La)-AMC [1c]
conversion of AMC substrate by whole-cell lysate [1]: converted to a larger extent than its K(L-la) counterpart

Compound: CC(/C=C/C(=O)NO)=C\[C@@H](C)C(=O)c1ccc(N(C)C)cc1 [TSA, trichostatin A]
global histone lactylation levels (HeLa cells): increased global histone lactylation levels
inhibition of HDAC3-mediated decrease of global histone lactylation (HDAC3): could be inhibited

fold higher kcat/KM for 2c than for 2b (HDAC2): > 6 fold
fold higher kcat/KM for 2c than for 2b (HDAC1): > 6 fold
fold higher kcat/KM for 2c than for 2b (HDAC3/NCoR2): 3.5 fold
Compound: Ac-Leu-Gly-Lys(D-La)-AMC [2c]

Compound: Ac-Ala-Pro-Arg-Lys(L-La)-AMC [1b]
conversion of AMC substrate by whole-cell lysate [1]: able to remove the lactyl modifications, albeit to a lower extent than the corresponding Kac modification

deacylase activity (AMC release) (HDAC1–3): measurable activity
Compound: Ac-Gln-Pro-Lys-Lys(L-La)-AMC [4b]
